Screens deposited in PubChem by several laboratories.
SKN-1 block – suppressors of acrylamide-induced Pgst-4::GFP reporter in worms, primary screen, SKN-1 inhibitor project, whole organism, uHTS, GFP/RFP fluorescence ratio, strain VP596; 360,000 compounds, 0.49% hits; C. elegans VP596 Pgst-4::GFP/RFP ratio, 24 h; inhibition, % at 21.8 µM;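 active means interference check ratio from 0.5 to 1.5 plus GFP to RFP signal ratio inhibition reaching or exceeding a fixed threshold, cut at about 30% in these data, passing the limit was not always enough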
Tn6 DDE FP – inhibitors of Tn6 peptide binding to fibrin DD(E), primary screen, biochemical, fluorescence polarization, human fibrin, Tn6 probe | 370,000 compounds, 0.21% hits | Fibrinogen beta chain (Homo sapiens), P02675 | Fibrin DD(E) TRITC-Tn6 fluorescence polarization displacement | inhibition, % at 8.3 µM;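 active means inhibition above a per-campaign cutoff: mean of compounds within control limits plus 3 SD, cut at about 15% in these data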;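 further: 0% = median of all compound wells on the plate and 100% = blocking peptide control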
Target sequence (P02675 whole entry, looked up): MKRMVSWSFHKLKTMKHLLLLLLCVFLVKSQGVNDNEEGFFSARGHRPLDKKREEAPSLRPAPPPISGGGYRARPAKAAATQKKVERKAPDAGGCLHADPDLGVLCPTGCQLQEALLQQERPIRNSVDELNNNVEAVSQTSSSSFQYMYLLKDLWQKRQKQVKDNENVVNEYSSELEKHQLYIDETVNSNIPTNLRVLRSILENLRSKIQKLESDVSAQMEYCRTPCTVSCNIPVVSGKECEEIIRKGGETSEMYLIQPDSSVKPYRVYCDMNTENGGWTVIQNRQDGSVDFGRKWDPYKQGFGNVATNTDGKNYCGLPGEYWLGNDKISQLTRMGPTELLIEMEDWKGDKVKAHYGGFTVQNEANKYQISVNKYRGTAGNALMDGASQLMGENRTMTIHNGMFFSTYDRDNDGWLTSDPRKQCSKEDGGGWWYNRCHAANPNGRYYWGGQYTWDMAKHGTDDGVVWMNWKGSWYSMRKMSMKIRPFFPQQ
MT1-MMP act inh – blockers of MT1-MMP proenzyme processing, primary screen, HT1080 RFP-PRO-GFP cells, GFP/RFP fluorescence; 360,000 compounds, 0.061% hits; GFP/RFP ratio fluorescence, overnight; percent of plate control window, DMSO zero; GFP/RFP ratio change, % at 20 µM; Matrix metalloproteinase-14 (Homo sapiens), P50281;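 active means GFP/RFP ratio change of at least 30% with cell ATP level not reduced by more than half and red fluorescence within 50% of control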
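system = RFP-PRO-GFP reporter HT1080 cells | dosing = 20 µM single dose, 1% DMSO | timing = overnight cell settling, then overnight compound exposure, 37 °C, 5% CO2 | read-out basis = GFP/RFP fluorescence ratio | controls = DMSO and RFP-L50D-GFP cell wells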
DDE Tn7 FP inh – inhibitors of Tn7 peptide binding to fibrin DD(E), primary screen, biochemical, fluorescence polarization, human fibrin, Tn7 probe; FP displacement of FITC-Tn7 peptide from fibrin DD(E); 0% = median of compound wells per plate; Fibrinogen beta chain (Homo sapiens), P02675; 370,000 compounds, 0.13% hits; inhibition, % at 8.3 µM;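 active means inhibition above the mean of compounds falling within the control limits plus 3 SD of them, cut at about 14% in these data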;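 further: 0% = plate median of compound wells and 100% = 10 µM Aha-Tn7 peptide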
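system = human fibrin DD(E) protein | quantity = DD(E) 2 µM final | medium = Tris/NaCl/CaCl2 buffer, pH 7.8 | also added = labelled Tn7 tracer, 0.1 µM | compound dosing = single point at 8.3 µM | timing = compound with protein 10 min, then 3 h after probe, room temperature | signal = FP measurement | benchmarks = Aha-Tn7 high control | repeats = one replicate per compound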
Tn7 DDE conf – inhibitors of Tn7 peptide binding to fibrin DD(E), confirmation, biochemical, fluorescence polarization, human fibrin, Tn7 probe. shares compounds with DDE Tn7 FP inh. FP displacement of TRITC-Tn7 peptide from DD(E); 0% set at plate's compound-well median. inhibition, % at 8.3 µM. 460 compounds, 5% hits. AID 720628, 2013;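 active means inhibition above the campaign cutoff, the mean of compounds within control limits plus 3 SD, cut at about 14% in these data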;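 further: 100% = median FP of high control wells holding Aha-Tn7 inhibitor peptide; displacers lower polarization since freed probe rises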
DDE Tn7 FP ctr – counter-screen hit for Tn7 peptide-fibrin DD(E) binding disruption. shares compounds with DDE Tn7 FP inh. TRITC-Tn7 probe displacement, fluorescence polarization. inhibition, % at 8.3 µM. 460 compounds, 3% hits;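 active means inhibition above the cutoff, the mean of compounds lying between the control bounds plus 3 SD of those compounds, cut at about 17% in these data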;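 further: 0% = median of compound sample wells and 100% = excess unlabeled Aha-Tn7 peptide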
An asterisk follows results filed as active; / = not tested or not shown. The list is not random: actives were taken first. Their share in the collection is about 0.84%.

SMILES	SKN-1 block	Tn6 DDE FP	MT1-MMP act inh	DDE Tn7 FP inh	Tn7 DDE conf	DDE Tn7 FP ctr
Cc1ccc(C(=O)NCCOc2cccc(C)c2)cc1	9	-4	-5	0	/	/
O=S1(=O)c2ccc(N3CCSCC3)cc2Oc2ccccc2CN1Cc1cn(Cc2cccc(C(F)(F)F)c2)nn1	/	1	/	0	/	/
Clc1ccc(-n2c(SCc3cccc4ccccc34)nnc2-c2ccco2)cc1	/	-10	/	14*	13	6
COc1ccc(NC(=O)CCN2CCCCC2)cc1	2	1	1	8	/	/
CCOCCCNC(=O)C(c1ccc(Cl)cc1)N1CCN(c2ccccc2)CC1 (stereo not given)	6	5	-2	-9	/	/
CSc1ccc(C2C(C(=O)c3ccco3)=C(O)C(=O)N2c2nnc(SC)s2)cc1 (stereo not given)	-7	3	-71	26*	-4	-12
Cc1ccc(CC(=O)NC2CCN(C)CC2)cc1	-15	5	-2	1	/	/
CCC(C)(C)NC(=O)C(c1ccccn1)N(C(=O)c1csnn1)C1CCCCC1 (stereo not given)	-1	2	-3	14*	1	-2
O=S1(=O)N[C@H](Cc2ccccc2)COc2cc(N3CCCC3)ccc21	/	1	/	-4	/	/
COC(=O)[C@]12C[C@H](CC(=O)NCc3ccc(C)o3)C(=O)N(CCC3=CCCCC3)C1=C[C@H](C(C)C)O[C@@H]2C1CC1	/	-4	/	5	/	/
CCOc1cc(C(N)=O)cc(OCC)c1OCC	6	-8	5	-3	/	/
O=C(NCCNS(=O)(=O)c1ccccc1)N1CCOCC1	-9	-1	5	15*	1	4
CC1CCC(NC(=O)c2cc3c(=O)n(C)c4ccccc4c3n2C)CC1 (stereo not given)	4	11	8	14*	1	-2
O=C(N/C(C(=O)N1CCOCC1)=C(\Sc1ncccn1)c1ccccc1)c1ccccc1	-13	9	0	15*	2	-1
COc1cccc(-c2ccc(CC[C@H]3O[C@H]4CC[C@H](CO)O[C@H]4C[C@H]3NS(C)(=O)=O)cc2)c1	/	-2	/	3	/	/
COCCn1c(COc2cccc(OC)c2)nnc1SCC(=O)NC1CCCCC1	-3	2	-4	19*	-3	-4
CCOC(=O)c1c(-c2ccccc2)oc2ccc(O)c(CN3CCCC3)c12	-10	4	0	15*	-2	-7
COc1ccc(NCc2ccc(OC)c(Cn3ccnc3)c2)c(OC)c1	0	1	-2	2	/	/
CN(C)S(=O)(=O)c1ccc(-c2csc(N/N=C/c3ccco3)n2)cc1	3	-3	-11	-13	/	/
CCCCCCn1c(=O)[nH]c2nc3cc(N)c(C)cc3nc2c1=O	-29	-11	-121	30*	0	7
COc1ccc(S(=O)(=O)N2CCOCC2)cc1NC(=O)CCOc1ccc(C(C)(C)C)cc1	4	4	1	15*	6	-3
O=C1CC(c2ccccc2)=NO1	-3	4	0	0	/	/
CCC(C(=O)Nc1ccccc1N1CCCC1)c1cccc(Cl)c1 (stereo not given)	/	-1	/	-4	/	/
O=S(=O)(c1ccccc1)N1N=C(c2cccs2)CC1c1cccc(O)c1 (stereo not given)	16	-8	-3	-2	/	/
O=C(CN(Cc1cccs1)C(=O)CNS(=O)(=O)c1ccc(Cl)cc1)NCc1ccco1	-9	3	4	15*	3	-2
SMILES	SKN-1 block	Tn6 DDE FP	MT1-MMP act inh	DDE Tn7 FP inh	Tn7 DDE conf	DDE Tn7 FP ctr
Cc1nn(C)c(C)c1CCC(=O)O	-2	2	0	14*	3	4
O=C(CN1CCN(c2ccccn2)CC1)N(c1ccccc1)c1ccc2ccccc2c1	-6	-4	-5	15*	-1	-6
CCc1ccc(C(=O)N2CCN(c3ccc(F)cc3)CC2)s1	15	4	5	16*	3	3
COc1ccccc1-c1sc2ccccc2c1C#Cc1ccc(N(C)C)cc1	18	-4	-2	14*	4	4
Oc1ccc2nnc3c(Br)cnn3c2c1	-7	-6	-54	17*	11	-1
COC(=O)N(C)c1nc2ccccc2s1	1	-7	2	4	/	/
CCOC(=O)N1CCN(Cc2nc(-c3cccc(Cl)c3)no2)CC1	-20	-8	2	-2	/	/
Oc1ccc(C=Nc2ccc(N3CCOCC3)cc2)c(O)c1	-4	4	0	-2	/	/
COc1ccccc1NS(=O)(=O)c1cc(Cl)ccc1OC	-14	4	0	14*	10	7
COc1ccc(CNS(=O)(=O)NCc2ccc(C)cc2)cc1	-4	8	-1	3	/	/
O=C1NC[C@H](CCCCN2CCN(CC3CCCCC3)C(=O)C2=O)N(CC2CCCCC2)C1=O	-1	2	3	3	/	/
C#CCCC(=O)Nc1sc2c(c1-c1nc3ccccc3s1)CCN(C(C)C)C2	/	4	/	16*	14*	6
Nc1ccn([C@@H]2O[C@H](C(=O)N3CCCN(Cc4cccs4)CC3)[C@@H](O)[C@H]2O)c(=O)n1	9	-3	2	-3	/	/
CCC1(c2ccccc2)NC(=O)N(CC(=O)Nc2ccc(OC)nc2)C1=O (stereo not given)	-2	-2	-63	22*	5	-4
COc1cccc(NC(=O)C(c2ccccc2)N2CCN(CC(=O)N3CCOCC3)CC2)c1 (stereo not given)	-12	-2	-1	15*	8	7
COC(=O)[C@H](CC(C)C)N1Cc2nnn(Cc3ccc(C)cc3)c2-c2cc(F)ccc2S1(=O)=O	/	-7	/	-11	/	/
CCOc1ccccc1NC(=O)Cn1c(=O)oc2ccccc21	9	-5	-5	-2	/	/
